In ChEMBL document CHEMBL4229410, “Facile construction of fused benzimidazole-isoquinolinones that induce cell-cycle arrest and apoptosis in colorectal cancer cells” (Bioorg Med Chem, 2018):

Columns and labels:
[1] = biological target: Phosphatidylinositol 4,5-bisphosphate 3-kinase catalytic subunit gamma isoform (Homo sapiens, UniProt P48736); experiment: Binding affinity to human PIK3CG (S144 to A1102 residues) expressed in mammalian expression system by KINOMEscan assay
[2] = biological target: Mitogen-activated protein kinase 3 (Homo sapiens, UniProt P27361); experiment: Inhibition of full length human ERK1 (M1 to P379 residues) expressed in bacterial expression system assessed as residual activity at 5 uM by KINOMEscan assay relative to control
Chain of Mitogen-activated protein kinase 3 (P27361 whole entry, the tested form may be a part): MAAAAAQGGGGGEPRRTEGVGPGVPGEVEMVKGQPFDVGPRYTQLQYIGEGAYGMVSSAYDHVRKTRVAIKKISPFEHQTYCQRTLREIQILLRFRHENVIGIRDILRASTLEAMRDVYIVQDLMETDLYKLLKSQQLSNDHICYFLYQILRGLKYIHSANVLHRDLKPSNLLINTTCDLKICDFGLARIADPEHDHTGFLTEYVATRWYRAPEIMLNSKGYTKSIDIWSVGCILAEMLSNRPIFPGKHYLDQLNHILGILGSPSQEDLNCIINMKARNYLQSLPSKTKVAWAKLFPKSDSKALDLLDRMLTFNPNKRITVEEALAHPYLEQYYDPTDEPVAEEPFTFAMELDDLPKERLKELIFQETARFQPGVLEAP

[3] = biological target: T1, Serine/threonine-protein kinase B-raf (Homo sapiens, UniProt P15056); experiment: Binding affinity to human BRAF (S429 to E741 residues) expressed in mammalian expression system by KINOMEscan assay
T1 sequence (P15056 whole entry, the tested form may be a part): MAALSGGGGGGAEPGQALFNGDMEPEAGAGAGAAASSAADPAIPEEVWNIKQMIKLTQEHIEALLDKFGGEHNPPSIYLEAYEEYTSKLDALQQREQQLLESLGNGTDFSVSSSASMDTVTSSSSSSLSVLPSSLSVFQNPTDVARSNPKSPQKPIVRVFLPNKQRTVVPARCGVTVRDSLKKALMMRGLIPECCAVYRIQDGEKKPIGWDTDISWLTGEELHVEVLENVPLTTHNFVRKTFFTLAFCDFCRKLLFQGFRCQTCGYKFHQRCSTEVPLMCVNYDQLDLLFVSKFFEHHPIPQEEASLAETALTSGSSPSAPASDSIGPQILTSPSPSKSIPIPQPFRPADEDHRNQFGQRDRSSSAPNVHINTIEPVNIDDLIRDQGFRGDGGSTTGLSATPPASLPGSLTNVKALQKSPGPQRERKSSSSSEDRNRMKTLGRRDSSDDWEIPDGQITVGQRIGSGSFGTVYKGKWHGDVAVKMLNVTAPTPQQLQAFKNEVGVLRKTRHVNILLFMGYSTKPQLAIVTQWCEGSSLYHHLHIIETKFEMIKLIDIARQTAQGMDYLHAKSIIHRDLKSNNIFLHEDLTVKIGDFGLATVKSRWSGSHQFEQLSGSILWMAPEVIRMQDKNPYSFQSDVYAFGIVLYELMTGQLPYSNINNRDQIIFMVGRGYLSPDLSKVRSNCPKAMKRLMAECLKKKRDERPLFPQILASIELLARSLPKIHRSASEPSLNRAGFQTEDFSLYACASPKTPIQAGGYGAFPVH

HT-29 [4] = experiment: Down regulation of cyclin-B1 expression in human HT-29 cells after 48 hrs by Western blot analysis; format: functional, cell-based
Outline: (§1)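 HT29 or SW620 cells were treated at 0, 25, 50 and 75 μM for 48 h and lysed in RIPA with protease and phosphatase inhibitors. Protein was quantified by BCA. 50 μg lysate was run on 8–15% SDS-PAGE and transferred to PVDF. Blocking was 5% BSA/TBST for 2 h; primary antibodies were applied overnight at 4 °C, then HRP secondary 1 h at room temperature.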

SW-620 [5] = experiment: Induction of apoptosis in human SW620 cells assessed as reduction in BCL2 expression after 48 hrs by Western blot analysis; format: functional, cell-based
[6] = biological target: Inhibitor of nuclear factor kappa-B kinase subunit beta (Homo sapiens) (UniProt O14920); experiment: Inhibition of full length human IKKbeta (M1 to S756 residues) expressed in mammalian expression system assessed as residual activity at 5 uM by KINOMEscan assay relative to control
Chain of Inhibitor of nuclear factor kappa-B kinase subunit beta (Homo sapiens) (O14920 whole entry, the tested form may be a part): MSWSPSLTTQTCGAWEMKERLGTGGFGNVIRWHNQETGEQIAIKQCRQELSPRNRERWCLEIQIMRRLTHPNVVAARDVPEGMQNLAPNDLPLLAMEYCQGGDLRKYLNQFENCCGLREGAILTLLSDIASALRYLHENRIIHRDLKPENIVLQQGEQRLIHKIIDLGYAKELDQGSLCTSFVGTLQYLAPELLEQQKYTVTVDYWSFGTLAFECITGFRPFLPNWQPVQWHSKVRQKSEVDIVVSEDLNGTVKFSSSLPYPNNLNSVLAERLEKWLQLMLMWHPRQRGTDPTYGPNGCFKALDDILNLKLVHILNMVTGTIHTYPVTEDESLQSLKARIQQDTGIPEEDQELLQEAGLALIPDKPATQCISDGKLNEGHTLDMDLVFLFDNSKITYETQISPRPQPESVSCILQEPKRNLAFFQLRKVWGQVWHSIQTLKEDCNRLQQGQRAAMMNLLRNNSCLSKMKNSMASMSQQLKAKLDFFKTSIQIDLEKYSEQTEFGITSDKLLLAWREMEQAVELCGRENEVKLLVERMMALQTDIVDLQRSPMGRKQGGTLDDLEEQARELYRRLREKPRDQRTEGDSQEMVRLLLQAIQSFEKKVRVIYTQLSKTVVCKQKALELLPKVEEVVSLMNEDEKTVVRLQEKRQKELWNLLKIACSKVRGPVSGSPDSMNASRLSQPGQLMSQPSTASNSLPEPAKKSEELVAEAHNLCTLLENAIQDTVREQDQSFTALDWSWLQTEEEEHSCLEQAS

HT-29 [7] = experiment: Induction of apoptosis in human HT-29 cells assessed as late apoptotic cells at 75 uM after 48 hrs by Annexin-V-FITC/propidium iodide staining based flow cytometry (reference value: 4.1%); format: functional
SW-620 [8] = experiment: Induction of apoptosis in human SW620 cells after 48 hrs by Annexin-V-FITC/propidium iodide staining based flow cytometry; format: functional, cell-based
HT-29 [9] = experiment: Upregulation of p21 expression in human HT-29 cells after 48 hrs by Western blot analysis; format: functional, cell-based
[10] = biological target: Inhibitor of nuclear factor kappa-B kinase subunit beta (Homo sapiens, UniProt O14920); experiment: Binding affinity to full length human IKKbeta (M1 to S756 residues) expressed in mammalian expression system by KINOMEscan assay
Chain of Inhibitor of nuclear factor kappa-B kinase subunit beta (O14920 whole entry, the tested form may be a part): as above

[11] = biological target: Glycogen synthase kinase-3 beta (Homo sapiens, UniProt P49841); experiment: Inhibition of full length human GSK3B (M1 to T433 residues) expressed in mammalian expression system assessed as residual activity at 5 uM by KINOMEscan assay relative to control
Chain of Glycogen synthase kinase-3 beta (P49841 whole entry, looked up, the tested form may be a part): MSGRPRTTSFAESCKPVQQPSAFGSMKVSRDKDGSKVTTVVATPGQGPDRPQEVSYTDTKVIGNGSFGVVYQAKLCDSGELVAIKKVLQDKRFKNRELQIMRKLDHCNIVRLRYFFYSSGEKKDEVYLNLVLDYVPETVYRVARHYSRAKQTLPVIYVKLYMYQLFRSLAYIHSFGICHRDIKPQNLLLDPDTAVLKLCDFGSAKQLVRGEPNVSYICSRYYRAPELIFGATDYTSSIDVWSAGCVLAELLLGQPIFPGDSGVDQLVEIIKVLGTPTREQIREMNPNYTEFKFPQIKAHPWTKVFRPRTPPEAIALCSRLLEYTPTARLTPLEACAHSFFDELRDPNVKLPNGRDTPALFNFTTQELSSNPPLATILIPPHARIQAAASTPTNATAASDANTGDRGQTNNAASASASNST

Activin receptor type-1B = Activin receptor type-1B (Homo sapiens, UniProt P36896); experiment: Binding affinity to human ACVR1B (S187 to I505 residues) expressed in bacterial expression system by KINOMEscan assay
[12] = biological target: Tyrosine-protein kinase ABL1 (Homo sapiens, UniProt P00519); experiment: Inhibition of human phosphorylated ABL1 (S229 to K512 residues) expressed in mammalian expression system assessed as residual activity at 5 uM by KINOMEscan assay relative to control
[13] = biological target: Serine/threonine-protein kinase RIO2 (Homo sapiens, UniProt Q9BVS4); experiment: Inhibition of human RIOK2 (M1 to D313 residues) expressed in mammalian expression system assessed as residual activity at 5 uM by KINOMEscan assay relative to control
[14] = biological target: Mitogen-activated protein kinase kinase kinase 4 (Homo sapiens, UniProt Q9Y6R4); experiment: Binding affinity to human MAP3K4 (G1319 to E1608 residues) expressed in bacterial expression system by KINOMEscan assay
Chain of Mitogen-activated protein kinase kinase kinase 4 (Q9Y6R4 whole entry, the tested form may be a part): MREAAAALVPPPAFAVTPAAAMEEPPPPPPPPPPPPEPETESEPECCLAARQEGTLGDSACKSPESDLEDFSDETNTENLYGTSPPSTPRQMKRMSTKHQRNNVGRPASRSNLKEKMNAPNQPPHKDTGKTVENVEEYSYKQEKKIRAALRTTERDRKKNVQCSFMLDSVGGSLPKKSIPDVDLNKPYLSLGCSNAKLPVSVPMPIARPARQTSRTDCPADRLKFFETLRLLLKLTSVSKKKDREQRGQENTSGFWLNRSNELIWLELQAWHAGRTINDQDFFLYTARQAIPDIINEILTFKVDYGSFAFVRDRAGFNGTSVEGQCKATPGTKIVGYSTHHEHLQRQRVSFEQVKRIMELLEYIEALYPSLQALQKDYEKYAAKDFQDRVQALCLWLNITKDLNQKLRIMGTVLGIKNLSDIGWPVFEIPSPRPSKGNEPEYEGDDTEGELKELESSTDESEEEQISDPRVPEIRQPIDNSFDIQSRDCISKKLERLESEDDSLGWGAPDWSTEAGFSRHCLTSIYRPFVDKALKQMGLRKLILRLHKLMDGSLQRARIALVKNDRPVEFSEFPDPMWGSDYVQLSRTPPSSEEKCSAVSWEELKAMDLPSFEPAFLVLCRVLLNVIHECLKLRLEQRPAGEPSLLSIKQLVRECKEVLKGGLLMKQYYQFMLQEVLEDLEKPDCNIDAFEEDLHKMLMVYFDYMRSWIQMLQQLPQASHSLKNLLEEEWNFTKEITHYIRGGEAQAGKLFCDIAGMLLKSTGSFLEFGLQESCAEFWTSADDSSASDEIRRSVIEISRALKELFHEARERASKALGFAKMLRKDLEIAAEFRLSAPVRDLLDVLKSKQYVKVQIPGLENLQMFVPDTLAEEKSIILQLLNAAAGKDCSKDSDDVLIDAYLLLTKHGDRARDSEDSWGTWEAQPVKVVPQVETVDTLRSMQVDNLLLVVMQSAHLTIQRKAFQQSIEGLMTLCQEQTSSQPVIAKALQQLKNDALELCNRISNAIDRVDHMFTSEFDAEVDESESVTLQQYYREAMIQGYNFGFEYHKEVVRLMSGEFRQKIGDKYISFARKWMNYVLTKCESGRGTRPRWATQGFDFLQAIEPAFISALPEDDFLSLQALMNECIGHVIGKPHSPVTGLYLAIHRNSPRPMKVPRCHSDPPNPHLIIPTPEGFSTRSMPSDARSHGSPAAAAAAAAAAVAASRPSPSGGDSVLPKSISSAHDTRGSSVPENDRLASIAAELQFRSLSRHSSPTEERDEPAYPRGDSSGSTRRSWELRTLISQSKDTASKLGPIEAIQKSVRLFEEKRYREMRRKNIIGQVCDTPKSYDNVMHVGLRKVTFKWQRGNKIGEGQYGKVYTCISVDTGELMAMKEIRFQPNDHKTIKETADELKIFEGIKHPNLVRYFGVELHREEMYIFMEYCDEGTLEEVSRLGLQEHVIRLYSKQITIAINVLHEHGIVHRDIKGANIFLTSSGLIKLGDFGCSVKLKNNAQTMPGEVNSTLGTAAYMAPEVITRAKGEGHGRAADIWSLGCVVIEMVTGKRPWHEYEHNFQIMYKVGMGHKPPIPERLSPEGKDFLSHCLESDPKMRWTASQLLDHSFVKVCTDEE

HT-29 [15] = experiment: Antiproliferative activity against human HT-29 cells after 48 hrs by BrdU/DAPI staining based immunofluorescence assay; format: functional, cell-based
Outline: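 Cells seeded at 20,000 per well after reaching 80% confluence; exposed 48 h to 0, 25, 50, 75 μM, then 10 μM BrdU for 2 h. Paraformaldehyde fixation, 2 M HCl 30 min, 10% goat serum block, anti-BrdU primary overnight at 4 °C, secondary 120 min at room temperature, DAPI 300 nM. Fluorescence microscopy; percent BrdU-positive nuclei, mean ± SD of three independent experiments.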

[16] = biological target: T2, Serine/threonine-protein kinase PLK1 (Homo sapiens, UniProt P53350); experiment: Inhibition of human PLK1 (A33 to F325 residues) expressed in mammalian expression system assessed as residual activity at 5 uM by KINOMEscan assay relative to control
T2 sequence (P53350 whole entry, the tested form may be a part): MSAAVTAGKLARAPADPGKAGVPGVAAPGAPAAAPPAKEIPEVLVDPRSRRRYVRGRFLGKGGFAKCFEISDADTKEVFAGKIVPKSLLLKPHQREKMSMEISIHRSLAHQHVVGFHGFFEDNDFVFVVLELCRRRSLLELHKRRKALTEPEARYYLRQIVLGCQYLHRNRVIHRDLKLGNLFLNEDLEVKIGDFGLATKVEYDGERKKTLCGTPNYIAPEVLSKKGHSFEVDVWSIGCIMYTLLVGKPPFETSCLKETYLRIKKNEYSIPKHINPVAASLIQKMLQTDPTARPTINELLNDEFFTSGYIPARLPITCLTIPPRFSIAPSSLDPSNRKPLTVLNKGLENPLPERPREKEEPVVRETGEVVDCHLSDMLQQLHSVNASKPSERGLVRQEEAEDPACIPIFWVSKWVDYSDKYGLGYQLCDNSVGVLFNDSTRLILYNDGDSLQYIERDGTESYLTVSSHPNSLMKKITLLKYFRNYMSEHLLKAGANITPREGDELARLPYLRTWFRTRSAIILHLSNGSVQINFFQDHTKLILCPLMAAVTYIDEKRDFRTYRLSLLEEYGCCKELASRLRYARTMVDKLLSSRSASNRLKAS

HT-29 [17] = experiment: Induction of apoptosis in human HT-29 cells assessed as live cells at 75 uM after 48 hrs by Annexin-V-FITC/propidium iodide staining based flow cytometry (reference value: 93.2%); format: functional
[18] = biological target: Mitogen-activated protein kinase 9 (Homo sapiens, UniProt P45984); experiment: Binding affinity to full length human JNK2 (M1 to Q382 residues) expressed in mammalian expression system by KINOMEscan assay
[19] = biological target: T1, Serine/threonine-protein kinase B-raf; experiment: Inhibition of human BRAF (S429 to E741 residues) expressed in mammalian expression system assessed as residual activity at 5 uM by KINOMEscan assay relative to control
[20] = biological target: Insulin-like growth factor 1 receptor (Homo sapiens, UniProt P08069); experiment: Inhibition of human IGF1R (L972 to D1294 residues) expressed in bacterial expression system assessed as residual activity at 5 uM by KINOMEscan assay relative to control
[21] = biological target: T2, Serine/threonine-protein kinase PLK1; experiment: Binding affinity to human PLK1 (A33 to F325 residues) expressed in mammalian expression system by KINOMEscan assay
HT-29 [22] = experiment: Effect on total AKT expression in human HT-29 cells up to 75 uM after 48 hrs by Western blot analysis; format: ADME, cell-based; conditions: ht-29, 48 h; outline: as §1
[23] = biological target: Casein kinase I isoform gamma-2 (Homo sapiens, UniProt P78368); experiment: Inhibition of full length human CSNK1G2 (M1 to K415 residues) expressed in bacterial expression system assessed as residual activity at 5 uM by KINOMEscan assay relative to control
Chain of Casein kinase I isoform gamma-2 (P78368 whole entry, looked up, the tested form may be a part, canonical isoform): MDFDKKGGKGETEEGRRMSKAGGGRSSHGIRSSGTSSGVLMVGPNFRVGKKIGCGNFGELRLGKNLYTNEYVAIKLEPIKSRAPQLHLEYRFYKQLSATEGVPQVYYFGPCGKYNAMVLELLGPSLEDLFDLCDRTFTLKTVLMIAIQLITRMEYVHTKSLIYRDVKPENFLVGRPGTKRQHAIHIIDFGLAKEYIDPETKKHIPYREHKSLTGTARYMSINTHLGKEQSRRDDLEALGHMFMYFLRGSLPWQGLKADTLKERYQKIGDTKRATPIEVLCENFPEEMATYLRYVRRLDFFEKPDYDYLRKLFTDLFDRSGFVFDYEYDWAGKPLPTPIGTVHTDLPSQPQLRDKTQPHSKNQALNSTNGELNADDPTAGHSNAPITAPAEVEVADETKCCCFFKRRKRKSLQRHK

Ephrin type-A receptor 2 = Ephrin type-A receptor 2 (Homo sapiens, UniProt P29317); experiment: Binding affinity to human EPHA2 (T593 to V891 residues) expressed in bacterial expression system by KINOMEscan assay
[24] = biological target: Mitogen-activated protein kinase kinase kinase 9 (Homo sapiens, UniProt P80192); experiment: Binding affinity to human MLK1 (V88 to W426 residues) expressed in bacterial expression system by KINOMEscan assay
Focal adhesion kinase 1 = Focal adhesion kinase 1 (Homo sapiens, UniProt Q05397); experiment: Binding affinity to human FAK (D402 to R696 residues) expressed in bacterial expression system by KINOMEscan assay
HT-29 [25] = experiment: Increase in PTEN expression in human HT-29 cells after 48 hrs by Western blot analysis; format: functional, cell-based; outline: as §1
[26] = biological target: Serine/threonine-protein kinase PLK3 (Homo sapiens, UniProt Q9H4B4); experiment: Binding affinity to partial length human PLK3 (A42 to L334 residues) expressed in mammalian expression system by KINOMEscan assay

**Q.** For `CC(C)CN(C(=O)c1cccnc1)c1c2ccccc2c(=O)n2c1[nH]c1ccccc12`, which Kd [1] is on record?
**A.** ≥ 5 µM

**Q.** What about the Activity [2] of the same compound?
**A.** 82%

**Q.** What about the Kd [3] of the same compound?
**A.** ≥ 5 µM

**Q.** What about the Activity (HT-29 [4]) of the same compound?
**A.** Dose-dependent effect

**Q.** And the Activity (SW-620 [5])?
**A.** Dose-dependent effect

**Q.** And the Activity [6]?
**A.** 93%

**Q.** What about the Activity (HT-29 [7]) of the same compound?
**A.** 31.1%

**Q.** And the Activity (SW-620 [8])?
**A.** Dose-dependent effect

**Q.** What about the Activity (HT-29 [9]) of the same compound?
**A.** Dose-dependent effect

**Q.** And the Kd [10]?
**A.** ≥ 5 µM

**Q.** And the Activity [11]?
**A.** 100%

**Q.** What about the Kd (Activin receptor type-1B) of the same compound?
**A.** ≥ 5 µM

**Q.** What about the Activity [12] of the same compound?
**A.** 85%

**Q.** And the Activity [13]?
**A.** 87%

**Q.** And the Kd [14]?
**A.** ≥ 5 µM

**Q.** And the Activity (HT-29 [15])?
**A.** Dose-dependent effect

**Q.** And the Activity [16]?
**A.** 100%

**Q.** What about the Activity (HT-29 [17]) of the same compound?
**A.** 49.8%

**Q.** And the Kd [18]?
**A.** ≥ 5 µM

**Q.** What about the Activity [19] of the same compound?
**A.** 82%

**Q.** And the Activity [20]?
**A.** 100%

**Q.** What about the Kd [21] of the same compound?
**A.** ≥ 5 µM

**Q.** What about the Activity (HT-29 [22]) of the same compound?
**A.** Non-Toxic

**Q.** What about the Activity [23] of the same compound?
**A.** 76%

**Q.** And the Kd (Ephrin type-A receptor 2)?
**A.** ≥ 5 µM

**Q.** What about the Kd [24] of the same compound?
**A.** ≥ 5 µM

**Q.** And the Kd (Focal adhesion kinase 1)?
**A.** ≥ 5 µM

**Q.** And the Activity (HT-29 [25])?
**A.** Dose-dependent effect

**Q.** What about the Kd [26] of the same compound?
**A.** ≥ 5 µM
